Measured values reported in ChEMBL document CHEMBL4382258, “Design and Optimization of Sulfone Pyrrolidine Sulfonamide Antagonists of Transient Receptor Potential Vanilloid-4 with in Vivo Activity in a Pulmonary Edema Model” (J Med Chem, 2018).
Converted amounts (≈) assume the structure as drawn.

How the values were obtained:
[1] = MRT in Sprague-Dawley rat at 1 mg/kg, iv or 2 mg/kg, po by LC/MS/MS analysis; type: ADME, organism-based; details: in vivo
[2] = test system: HepG2; assay: Induction of phospholipidosis in human HepG2 cells after 72 hrs by fluorescence assay relative to control; type: cell-based; details: hepg2, 72 h
[3] = Oral bioavailability in Sprague-Dawley rat at 2 mg/kg by LC/MS/MS analysis; type: ADME, organism-based; details: in vivo
[4] = test system: HepG2; assay: Induction of phospholipidosis in human HepG2 cells after 72 hrs by fluorescence assay; type: cell-based; details: hepg2, 72 h
[5] = Clearance in Sprague-Dawley rat at 1 mg/kg, iv administered as 30 mins infusion by LC/MS/MS analysis; type: ADME, organism-based; details: in vivo
[6] = Clearance adjusted for unbound fraction in Sprague-Dawley rat at 1 mg/kg, iv administered as 30 mins infusion by LC/MS/MS analysis; type: ADME, organism-based; details: in vivo, 0.5 h
[7] = Volume of distribution at steady state in Sprague-Dawley rat at 1 mg/kg, iv or 2 mg/kg, po by LC/MS/MS analysis; type: ADME, organism-based; details: in vivo, read-out: Vdss
[8] = target: T1, Transient receptor potential cation channel subfamily V member 4 (Homo sapiens, UniProt Q9HBA0); assay: Antagonist activity at human TRPV4 expressed in BHK/AC9 cells assessed as inhibition of GSK634775-induced […] pre-incubated for 10 mins followed by agonist addition by Fluo-4-AM dye-based FLIPR assay; type: cell-based
T1 sequence (Q9HBA0 whole entry): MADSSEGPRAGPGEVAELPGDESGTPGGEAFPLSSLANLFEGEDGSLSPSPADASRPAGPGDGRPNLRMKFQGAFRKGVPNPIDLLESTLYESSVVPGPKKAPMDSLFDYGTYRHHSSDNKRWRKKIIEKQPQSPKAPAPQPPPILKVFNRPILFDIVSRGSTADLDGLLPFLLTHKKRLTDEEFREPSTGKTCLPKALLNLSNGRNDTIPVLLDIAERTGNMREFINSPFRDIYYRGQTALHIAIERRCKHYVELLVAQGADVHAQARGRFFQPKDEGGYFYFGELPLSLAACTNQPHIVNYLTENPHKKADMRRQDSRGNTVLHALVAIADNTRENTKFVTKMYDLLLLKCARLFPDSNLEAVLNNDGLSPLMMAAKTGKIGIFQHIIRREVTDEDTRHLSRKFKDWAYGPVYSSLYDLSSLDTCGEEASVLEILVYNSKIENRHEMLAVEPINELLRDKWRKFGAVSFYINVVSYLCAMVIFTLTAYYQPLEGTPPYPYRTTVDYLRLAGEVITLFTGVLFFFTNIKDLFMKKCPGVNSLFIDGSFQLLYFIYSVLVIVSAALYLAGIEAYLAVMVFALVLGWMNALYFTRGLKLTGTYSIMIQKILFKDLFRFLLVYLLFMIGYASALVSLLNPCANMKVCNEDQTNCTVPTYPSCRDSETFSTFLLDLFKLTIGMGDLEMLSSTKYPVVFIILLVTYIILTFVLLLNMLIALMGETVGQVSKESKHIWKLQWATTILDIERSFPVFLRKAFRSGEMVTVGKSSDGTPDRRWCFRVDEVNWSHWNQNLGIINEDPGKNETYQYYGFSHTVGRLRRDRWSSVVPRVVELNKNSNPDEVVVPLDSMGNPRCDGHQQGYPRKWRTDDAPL

[9] = Permeability of the compound by PAMPA; type: ADME; details: read-out: permeability
[10] = Kinetic aqueous solubility of the compound by chemiluminescence nitrogen detection analysis; details: buffer
[11] = target: T1, Transient receptor potential cation channel subfamily V member 4; assay: Antagonist activity at human TRPV4 expressed in HEK cells assessed as inhibition of GSK634775-induced […] pre-incubated for 10 mins followed by agonist addition by Fluo-4-AM dye-based FLIPR assay; type: cell-based
How it was run: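 TRPV4 from human recombinant channels in HEK cells; block of calcium mobilization evoked by agonist GSK634775, read on a fluorescent imaging plate reader; reported potency is an average of repeat determinations.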

[12] = target: T2, Cytochrome P450 3A4 (Homo sapiens, UniProt P08684); details: 100 µM
T2 sequence (P08684 whole entry): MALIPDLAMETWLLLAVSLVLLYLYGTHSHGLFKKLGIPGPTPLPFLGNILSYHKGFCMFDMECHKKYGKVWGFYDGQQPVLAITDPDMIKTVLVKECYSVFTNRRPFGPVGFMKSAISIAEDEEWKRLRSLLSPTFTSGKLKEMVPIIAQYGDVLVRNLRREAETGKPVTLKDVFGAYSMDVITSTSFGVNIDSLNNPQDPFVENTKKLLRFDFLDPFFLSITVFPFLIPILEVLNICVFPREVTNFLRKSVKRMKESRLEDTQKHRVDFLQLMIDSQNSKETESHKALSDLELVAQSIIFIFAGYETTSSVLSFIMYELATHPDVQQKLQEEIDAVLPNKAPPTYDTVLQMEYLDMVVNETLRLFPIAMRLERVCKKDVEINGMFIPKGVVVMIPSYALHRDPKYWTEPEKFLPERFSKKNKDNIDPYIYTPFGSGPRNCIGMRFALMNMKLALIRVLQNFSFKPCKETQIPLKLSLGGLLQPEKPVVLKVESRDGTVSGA

[13] = target: T2, Cytochrome P450 3A4; assay: Reversible inhibition of CYP3A4 (unknown origin) in presence of NADPH by vivid red substrate-based assay
[14] = target: Voltage-gated inwardly rectifying potassium channel KCNH2 (Homo sapiens, UniProt Q12809); assay: Inhibition of human ERG expressed in CHO cells by Qpatch assay
Voltage-gated inwardly rectifying potassium channel KCNH2, sequence (Q12809 whole entry): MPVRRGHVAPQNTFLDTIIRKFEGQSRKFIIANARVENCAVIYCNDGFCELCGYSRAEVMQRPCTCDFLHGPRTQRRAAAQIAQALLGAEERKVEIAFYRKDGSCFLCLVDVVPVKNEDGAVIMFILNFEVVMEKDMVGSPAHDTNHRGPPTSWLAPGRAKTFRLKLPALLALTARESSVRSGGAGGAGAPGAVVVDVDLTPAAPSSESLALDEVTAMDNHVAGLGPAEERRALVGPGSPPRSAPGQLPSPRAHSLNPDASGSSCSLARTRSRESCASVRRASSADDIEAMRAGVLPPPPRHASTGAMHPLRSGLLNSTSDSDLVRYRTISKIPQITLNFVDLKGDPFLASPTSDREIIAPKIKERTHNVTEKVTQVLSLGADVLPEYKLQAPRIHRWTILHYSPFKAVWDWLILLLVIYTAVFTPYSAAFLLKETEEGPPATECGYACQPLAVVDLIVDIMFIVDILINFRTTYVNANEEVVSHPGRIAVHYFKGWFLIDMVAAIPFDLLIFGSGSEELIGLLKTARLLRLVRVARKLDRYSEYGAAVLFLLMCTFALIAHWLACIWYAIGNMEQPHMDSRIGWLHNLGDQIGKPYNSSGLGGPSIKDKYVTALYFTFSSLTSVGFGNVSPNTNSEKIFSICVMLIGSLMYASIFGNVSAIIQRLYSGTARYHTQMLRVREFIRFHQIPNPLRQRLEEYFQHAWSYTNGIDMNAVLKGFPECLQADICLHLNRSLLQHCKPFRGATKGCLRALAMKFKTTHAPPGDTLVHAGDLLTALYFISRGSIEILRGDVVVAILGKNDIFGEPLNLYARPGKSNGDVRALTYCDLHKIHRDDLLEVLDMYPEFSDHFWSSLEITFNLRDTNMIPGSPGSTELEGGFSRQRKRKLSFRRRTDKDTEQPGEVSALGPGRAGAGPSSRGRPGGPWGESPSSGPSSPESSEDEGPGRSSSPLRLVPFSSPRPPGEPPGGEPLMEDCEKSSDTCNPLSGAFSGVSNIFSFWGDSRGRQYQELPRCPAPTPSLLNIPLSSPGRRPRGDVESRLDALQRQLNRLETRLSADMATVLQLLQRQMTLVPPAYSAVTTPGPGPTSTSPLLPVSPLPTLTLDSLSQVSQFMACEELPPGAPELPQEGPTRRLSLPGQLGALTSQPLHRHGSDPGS

[15] = Lipophilicity, chromatographic hydrophobicity index of the compound in immobilized artificial membrane
[16] = pH 10.5 – pH 7.4
[17] = Plasma concentration in Sprague-Dawley rat heart failure-induced pulmonary edema model at 0.26 mg/kg, iv bolus loading dose followed by 0.2 ug/kg/min, iv continuous infusion dose for 60 mins; type: ADME, organism-based
[18] = Fraction unbound in Sprague-Dawley rat heart failure-induced pulmonary edema model at 0.09 to 0.78 mg/kg, iv bolus loading dose followed by 0.07 to 0.6 ug/kg/min, iv continuous infusion dose for 60 mins; type: ADME, organism-based; details: in vivo
[19] = Plasma concentration in Sprague-Dawley rat heart failure-induced pulmonary edema model at 0.78 mg/kg, iv bolus loading dose followed by 0.6 ug/kg/min, iv continuous infusion dose for 60 mins; type: ADME, organism-based
[20] = Plasma concentration in Sprague-Dawley rat heart failure-induced pulmonary edema model at 0.09 mg/kg, iv bolus loading dose followed by 0.07 ug/kg/min, iv continuous infusion dose for 60 mins; type: ADME, organism-based
[21] = test system: Rattus norvegicus; assay: Reversal of heart failure-induced pulmonary edema in Sprague-Dawley rat assessed as inhibition of GSK1016790A-induced increase in lung wet weight to body weight ratio at 0.26 mg/kg, iv bolus loading dose followed by 0.2 ug/kg/min, iv continuous infusion dose for 60 mins prior to agonist administration relative to control; type: functional
How it was run: (§1)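 Rats given vehicle or antagonist by i.v. infusion, then agonist GSK1016790A i.v. at 10 µg/kg/min for 10 min (100 µg/kg total). Edema scored as wet lung weight/body weight ratio against naïve animals; inhibition computed from the agonist response; mean ± SEM.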

[22] = test system: Rattus norvegicus; assay: Reversal of heart failure-induced pulmonary edema in Sprague-Dawley rat assessed as inhibition of GSK1016790A-induced increase in lung wet weight to body weight ratio at 0.09 to 0.78 mg/kg, iv bolus loading dose followed by 0.07 to 0.6 ug/kg/min, iv continuous infusion dose for 60 mins prior to agonist administration; type: functional, organism-based; how it was run: as §1
[23] = target: Transient receptor potential cation channel subfamily V member 4 (Rattus norvegicus, UniProt Q9ERZ8); assay: Antagonist activity at rat TRPV4 expressed in BHK/AC9 cells assessed as inhibition of GSK634775-induced […] pre-incubated for 10 mins followed by agonist addition by Fluo-4-AM dye-based FLIPR assay; type: cell-based
Transient receptor potential cation channel subfamily V member 4 (Rattus norvegicus, UniProt Q9ERZ8), sequence (Q9ERZ8 whole entry): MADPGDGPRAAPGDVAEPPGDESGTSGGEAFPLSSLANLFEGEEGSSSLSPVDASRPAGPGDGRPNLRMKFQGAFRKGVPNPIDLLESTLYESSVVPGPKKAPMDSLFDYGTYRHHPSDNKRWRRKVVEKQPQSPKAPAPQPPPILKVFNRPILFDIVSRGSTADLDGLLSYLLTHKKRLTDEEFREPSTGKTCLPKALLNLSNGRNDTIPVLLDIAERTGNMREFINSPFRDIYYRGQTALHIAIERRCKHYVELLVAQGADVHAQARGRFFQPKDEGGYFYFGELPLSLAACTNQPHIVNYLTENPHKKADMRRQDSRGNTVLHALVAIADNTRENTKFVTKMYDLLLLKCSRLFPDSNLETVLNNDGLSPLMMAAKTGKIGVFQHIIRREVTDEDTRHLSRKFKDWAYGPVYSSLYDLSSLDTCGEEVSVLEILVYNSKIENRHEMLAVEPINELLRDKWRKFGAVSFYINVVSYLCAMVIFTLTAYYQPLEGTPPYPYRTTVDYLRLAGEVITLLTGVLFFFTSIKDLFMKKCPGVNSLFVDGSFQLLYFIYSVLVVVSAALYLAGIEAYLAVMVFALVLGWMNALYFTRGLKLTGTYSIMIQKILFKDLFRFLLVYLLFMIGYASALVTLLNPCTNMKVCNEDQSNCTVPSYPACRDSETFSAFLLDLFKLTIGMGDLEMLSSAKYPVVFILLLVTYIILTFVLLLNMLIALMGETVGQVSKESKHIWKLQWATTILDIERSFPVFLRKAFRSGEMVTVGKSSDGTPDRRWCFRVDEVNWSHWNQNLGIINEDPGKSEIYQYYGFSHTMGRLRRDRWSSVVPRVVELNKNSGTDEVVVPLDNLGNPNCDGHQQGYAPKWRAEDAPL

[24] = target: T1, Transient receptor potential cation channel subfamily V member 4; assay: Antagonist activity at TRPV4 (unknown origin)
[25] = Metabolic stability in rat liver microsomes assessed as parent compound remaining after 30 mins; type: ADME, Microsome; details: read-out: Stability
How it was run: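 Rat liver microsomes incubated 30 min with glutathione for trapping; parent remaining measured.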

[26] = target: T1, Transient receptor potential cation channel subfamily V member 4; assay: Antagonist activity at human TRPV4 expressed in HEK cells assessed as inhibition of GSK634775-induced Ca2+ influx by FLIPR assay; type: cell-based

Row | SMILES | MRT [1] | bioavailability [3] | clearance [5] | CL free [6] | Vd [7] | IC50 [8] | IC50 [11] | also measured
1 | N#Cc1ccc(S(=O)(=O)N2C[C@H](S(=O)(=O)c3ccc(Cl)cc3)[C@](O)(CN)C2)c(Cl)c1 | 5.7 h | 22% | 12 mL/min/kg | 2.7 mL/min/kg | 4 L/kg |  |  | Activity [2]: 425%; pMED [4]: 4.7
2 | N#Cc1ccc(S(=O)(=O)[C@H]2CN(S(=O)(=O)c3ccc(C#N)cc3Cl)C[C@@]2(O)CO)cc1 | 1 h | 15% | 35 mL/min/kg | 4 mL/min/kg | 2.2 L/kg | 0.0032 µM |  | Papp [9]: 35 ×10⁻⁶ cm/s; solubility kinetic [10]: 400 µM (≈ 193 µg/mL)
3 | N#Cc1ccc(S(=O)(=O)[C@H]2CN(S(=O)(=O)c3ccc(Cl)cc3C#N)C[C@@]2(O)CO)cc1 | 0.5 h | 25% | 82 mL/min/kg | 7 mL/min/kg | 2.6 L/kg | 0.002 µM |  | solubility kinetic [10]: 380 µM (≈ 183 µg/mL)
4 | N#Cc1ccc(S(=O)(=O)N2C[C@H](S(=O)(=O)c3ccc(Cl)cc3)[C@](O)(CO)C2)cn1 | 3 h | 62% | 22 mL/min/kg | 1.2 mL/min/kg | 4.1 L/kg | 0.631 µM |  | 
5 | N#Cc1ccc(S(=O)(=O)[C@@H]2CN(S(=O)(=O)c3ccc(Cl)cc3Cl)C[C@@]2(O)CO)cc1 |  |  |  |  |  |  | 1.59 µM | 
6 | N#Cc1ccc(S(=O)(=O)N2C[C@H](S(=O)(=O)c3ccc(Cl)cn3)[C@](O)(CN)C2)c(Cl)c1 | 1.9 h | 64% | 12 mL/min/kg | 3.8 mL/min/kg | 1.3 L/kg | 0.0005 µM |  | TDI [12]: Not Active; IC50 [13]: 0.3 µM; IC50 [14]: 8 µM; pMED [4]: < 4; CHI [15]: 42; ΔCHI [16]: -2.2; solubility kinetic [10]: 500 µM (≈ 246 µg/mL)
7 | N#Cc1ccc(O[C@H]2CN(S(=O)(=O)c3ccc(Cl)cc3Cl)C[C@@]2(O)CO)cc1 | 0.6 h | 46% | 74 mL/min/kg | 15 mL/min/kg | 2.4 L/kg |  |  | Papp [9]: 37 ×10⁻⁶ cm/s
8 | N#Cc1ccc(S(=N)(=O)N2C[C@H](S(=O)(=O)c3ccc(Cl)cc3)[C@](O)(CO)C2)c(Cl)c1 (some centres undefined) | 0.9 h | 80% | 48 mL/min/kg | 8.9 mL/min/kg | 2.7 L/kg | 0.04 µM |  | 
9 | N#Cc1ccc(S(=O)(=O)N2C[C@H](S(=O)(=O)c3ccc(Cl)cn3)[C@@](O)(CN)C2)c(Cl)c1 | 2.2 h | 56% | 1.7 mL/min/kg | 1.7 mL/min/kg | 0.2 L/kg | 0.0005 µM |  | TDI [12]: Not Active; IC50 [13]: 4 µM; concentration at 1 h [17]: 2100 nM; fraction unbound at 1 h [18]: 0.014; concentration at 1 h [19]: 4500 nM; IC50 [14]: 8 µM; pMED [4]: < 4; CHI [15]: 36; ΔCHI [16]: 3.7; concentration at 1 h [20]: 400 nM; inhibition (INH) [21]: 88%; solubility kinetic [10]: 500 µM (≈ 246 µg/mL); fIC50 [22]: 8.5 nM; IC50 ([22]; Rattus norvegicus, Sprague-Dawley): 0.611 µM; IC50 [23]: 0.001 µM
10 | CC(C)(C)c1cc(N2C[C@@]3(CCC[C@](C)(Cn4cnc5ccc(C#N)cc54)C3)OC2=O)no1 |  |  |  |  |  |  |  | IC50 [24]: 0.0075 µM
11 | N#Cc1ccc(S(=O)(=O)N2C[C@H](S(=O)(=O)c3ccc(Cl)cn3)[C@](O)(CO)C2)c(Cl)c1 | 1.4 h | 62% | 23 mL/min/kg | 11 mL/min/kg | 2 L/kg |  |  | 
12 | N#Cc1ccc(S(=O)(=O)[C@H]2CN(S(=O)(=O)c3ccc(Cl)cc3Cl)C[C@@H]2O)cc1 | 2 h | 100% | 9 mL/min/kg | 30 mL/min/kg | 1.1 L/kg |  | 0.025 µM | Papp [9]: 78 ×10⁻⁶ cm/s
13 | N#Cc1ccc(S(=O)(=O)N2C[C@H](S(=N)(=O)c3ccc(Cl)cc3)[C@](O)(CO)C2)c(Cl)c1 (some centres undefined) | 1 h | 38% | 52 mL/min/kg | 4.8 mL/min/kg | 3.2 L/kg | 0.02 µM |  | 
14 | N#Cc1ccc(S(=O)(=O)[C@H]2CN(S(=O)(=O)c3ccc(Cl)cc3Cl)C[C@@]2(O)CO)cc1F | 0.8 h | 51% | 25 mL/min/kg | 14 mL/min/kg | 1.2 L/kg | 0.002 µM |  | remaining at 0.5 h [25]: 46%
15 | N#Cc1ccc(O[C@H]2CN(S(=O)(=O)c3ccc(Cl)cc3Cl)C[C@@H]2O)cc1 |  |  |  |  |  |  | 0.032 µM | 
16 | O=C(NC1(c2ccccc2)CC1)c1c(CN2CCC(N3CCCCC3)CC2)c(-c2cccc(C(F)(F)F)c2)nc2cc(Br)ccc12 |  |  |  |  |  |  |  | IC50 [26]: 0.05 µM
17 | N#Cc1ccc(S(=O)(=O)[C@H]2CN(S(=O)(=O)c3ccc(Cl)cc3Cl)C[C@@]2(O)CO)cc1 | 1.7 h | 100% | 25 mL/min/kg | 9 mL/min/kg | 2.3 L/kg |  | 0.0079 µM | Papp [9]: 45 ×10⁻⁶ cm/s; remaining at 0.5 h [25]: 89%
18 | N#Cc1ccc(S(=O)(=O)N2C[C@H](S(=O)(=O)c3ccc(Cl)cc3)[C@](O)(CO)C2)c(C(F)(F)F)n1 | 0.2 h | 8% | 310 mL/min/kg | 66 mL/min/kg | 3.6 L/kg | 0.02 µM |  | 
19 | N#Cc1ccc(S(=O)(=O)[C@H]2CN(S(=O)(=O)c3ccc(Cl)cc3Cl)C[C@]2(O)CO)cc1 |  |  |  |  |  |  | 0.05 µM | 
20 | N#Cc1ccc(S(=O)(=O)[C@@H]2CN(S(=O)(=O)c3ccc(Cl)cc3Cl)C[C@]2(O)CO)cc1 |  |  |  |  |  |  | 0.159 µM | 
